From ChEMBL document CHEMBL3425420 (J Med Chem, 2015)

Legend:
[1] = biological target: T1, Induced myeloid leukemia cell differentiation protein Mcl-1 (Homo sapiens, UniProt Q07820); test: Displacement of FITC-Bak-BH3 peptide from Mcl-1 (unknown origin) incubated for 1.5 hrs by FPA competition assay
[2] = biological target: Bcl-2-like protein 1 (Homo sapiens, UniProt Q07817); test: Displacement of FITC-Bak-BH3 peptide from Bcl-xL (unknown origin) incubated for 1.5 hrs by FPA competition assay
Procedure, shortened: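 Compounds were added as a 10-point, 3-fold serial dilution and incubated 1.5 h at room temperature. IC50 came from a four-parameter fit of the anisotropy change, was converted to Ki, and duplicate values were averaged.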

[3] = biological target: Apoptosis regulator Bcl-2 (Homo sapiens, UniProt P10415); test: Displacement of FITC-Bak-BH3 peptide from Bcl-2 (unknown origin) incubated for 1.5 hrs by FPA competition assay
Apoptosis regulator Bcl-2, sequence (P10415 whole entry): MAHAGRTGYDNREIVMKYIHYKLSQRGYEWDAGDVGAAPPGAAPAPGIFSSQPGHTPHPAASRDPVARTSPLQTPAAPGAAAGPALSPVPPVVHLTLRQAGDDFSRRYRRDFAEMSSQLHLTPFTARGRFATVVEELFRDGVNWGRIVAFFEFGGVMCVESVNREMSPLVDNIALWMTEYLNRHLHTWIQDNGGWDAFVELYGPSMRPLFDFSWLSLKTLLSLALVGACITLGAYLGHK
Procedure, shortened: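 Compounds were added as a 10-point, 3-fold serial dilution and incubated 1.5 h at room temperature. The anisotropy change was fitted to a four-parameter variable-slope curve for IC50, converted to Ki, and duplicates were averaged.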

[4] = biological target: T1, Induced myeloid leukemia cell differentiation protein Mcl-1; test: Binding affinity to GST-tagged Mcl-1 (unknown origin) incubated for 60 mins by TR-FRET-binding affinity assay

Bcl-2-like protein 1, sequence (Q07817 whole entry): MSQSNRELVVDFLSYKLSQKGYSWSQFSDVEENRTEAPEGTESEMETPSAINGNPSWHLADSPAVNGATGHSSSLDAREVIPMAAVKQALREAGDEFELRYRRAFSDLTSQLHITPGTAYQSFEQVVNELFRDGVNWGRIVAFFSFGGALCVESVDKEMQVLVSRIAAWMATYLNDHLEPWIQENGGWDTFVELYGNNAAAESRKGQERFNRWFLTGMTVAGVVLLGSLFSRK
T1 sequence (Q07820 whole entry): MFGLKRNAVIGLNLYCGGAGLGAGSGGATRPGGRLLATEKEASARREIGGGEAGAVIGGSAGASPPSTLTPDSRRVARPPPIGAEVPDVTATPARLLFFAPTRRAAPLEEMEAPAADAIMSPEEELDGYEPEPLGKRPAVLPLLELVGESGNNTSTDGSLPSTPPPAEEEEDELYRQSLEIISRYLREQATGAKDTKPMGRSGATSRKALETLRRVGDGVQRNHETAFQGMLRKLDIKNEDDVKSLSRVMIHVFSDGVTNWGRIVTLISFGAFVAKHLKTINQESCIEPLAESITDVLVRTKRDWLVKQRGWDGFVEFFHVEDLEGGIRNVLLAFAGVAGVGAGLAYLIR

Row | Compound | Ki [1] [µM] | Ki [2] [µM] | Ki [3] [µM] | Ki [4] [µM]
1 | O=C(O)c1cc2cccc3c2n1CCS3 | 51 | – | – | –
2 | Cc1cc(OCCCc2c(C(=O)O)n3c4c(c(Cl)ccc24)CCC3)cc(C)c1Cl | 0.003 | 5.2 | – | –
3 | O=C(O)c1c(CCCOc2cccc3ccccc23)c2cccc3c2n1CCCS3(=O)=O | 0.061 | > 20 | 11.7 | –
4 | Cc1cc(OCCCc2c(C(=O)O)n3c4c(cccc24)SCC3)ccc1Cl | 0.21 | > 20 | 6.3 | –
5 | Cc1cc(OCCCc2c(C(=O)O)n3c4c(c(Cl)ccc24)OCC3)cc(C)c1Cl | – | > 20 | – | –
6 | COCCCc1c(C(=O)O)n(CCN2CCOCC2)c2c(-c3c(C)nn(C)c3COc3ccc(N4CCN(S(=O)(=O)N(C)C)CC4)cc3)cccc12 | – | – | – | 0.000454
7 | O=C(O)c1c(CCCOc2ccc3c(c2)CCCC3)c2cccc3c2n1CCS3 | 0.41 | > 20 | 4.4 | –
8 | Cc1c(C(=O)O)n2c3c(cccc13)OCC2 | 18 | – | – | –
9 | O=C(O)c1c(CCCOc2cccc3ccccc23)c2cccc3c2n1CCCS3 | 0.17 | 7.4 | 9.9 | –
10 | O=C(O)c1cc2ccccc2[nH]1 [INDOLE-2-CARBOXYLIC ACID] | > 1000 | – | – | –
11 | O=C(O)c1c(CCCOc2cccc3ccccc23)c2cccc3c2n1CCC[S+]3[O-] (centres undefined) | 0.074 | > 20 | 16 | –
12 | O=C(O)c1c(CCOc2cccc3ccccc23)c2cccc3c2n1CCO3 | 1.6 | 12.7 | – | –
13 | Cc1c(C(=O)O)n2c3c(cccc13)SCC2 | 18 | – | – | –
14 | Cc1c(C(=O)O)n2c3c(cccc13)CCC2 | 90 | – | – | –
15 | O=C(O)c1c(CCCOc2cccc3c2CCCC3)c2cccc3c2n1CCS3 | 0.15 | 3 | – | –
16 | O=C(O)c1c(CCCOc2cccc3ccccc23)c2cccc3c2n1CCS3(=O)=O | 0.088 | > 20 | – | –
17 | O=C(O)c1c(CCCOc2cccc3ccccc23)c2cccc3c2n1CCO3 | 0.11 | 1.9 | – | –
18 | CC1Cn2c(C(=O)O)cc3cccc(c32)S1 (centres undefined) | 35 | – | – | –
19 | O=C(O)c1cc2cccc3c2n1CCC3 | 131 | – | – | –
20 | Cc1cc(OCCCc2c(C(=O)O)n3c4c(cccc24)SCCC3)cc(C)c1Cl | – | > 20 | – | –
21 | Cc1cc(OCCCc2c(C(=O)O)n3c4c(cccc24)CCC3)cc(C)c1Cl | 0.11 | – | – | –
22 | Cc1cc(OCCCc2c(C(=O)O)n3c4c(cccc24)OCC3)cc(C)c1Cl | 0.065 | – | – | –
23 | O=C(O)c1c(CCCOc2cccc3ccccc23)c2cccc3c2n1CCS3 | 0.12 | > 20 | 3.1 | –
24 | O=C(O)c1c(CCCOc2cccc3ccccc23)c2cccc3c2n1CCC3 | 0.31 | > 20 | – | –
25 | O=C(O)c1c(CCCOc2ccc(Cl)c3ccccc23)c2cccc3c2n1CCS3 | – | 4.7 | 1.1 | –
26 | O=C(O)c1c(CCOc2cccc3ccccc23)c2cccc3c2n1CCS3 | 3 | – | – | –
27 | Cc1cc(OCCCc2c(C(=O)O)n3c4c(cccc24)SCC3)cc(C)c1Cl | – | > 20 | 2.3 | –
28 | O=C(O)c1c(CCOc2cccc3ccccc23)c2cccc3c2n1CCC3 | 4 | > 20 | – | –
